The nature of data set [1]: Antioxidant activity assessed as chemical oxidative degradation into 4-(5-amino-6-(4-(dimethylamino)phenyl)pyrazin-2-yl)phenol at 1000 uM after 19 hrs by HPLC. Type of data set: functional. In short, it runs like this:
(§1)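 Aerobic oxidation of imidazopyrazinone (10^-3 M) with internal standard (5 × 10^-4 M) in 90:10:0.1 CH2Cl2/isopropanol/DEA. Sealed vial under white light at 23 °C for 19 h. Products quantified by HPLC against calibration curves, detection at 280 nm.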

For the next data set, the system named is Hamster. As to the kind of experiment: Antioxidant activity against microvascular damage in hamster model of cheek pouch submitted to ischemia/reperfusion assessed as inhibition of leaky sites at 3 mg/kg treated by gavage route 30 mins before anesthesia measured after 30 mins of reperfusion by FITC-dextran based microscopy. Type of data set: functional. As to conditions: Cricetinae, po. In short, it runs like this: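 Hamsters anesthetized, kept on a-chloralose (100 mg/kg) via the femoral vein, femoral artery cannulated for blood pressure, body temperature 37.5 °C. Compound at 3 mg/kg or solvent given by gavage in 0.2 ml, 3 animals per group. FITC-dextran (150,000 Da) given i.v. at 25 mg/100 g. Cuff ischemia of everted pouch. Leaky sites counted; % inhibition = [1 − mean treated/mean control] × 100.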

Data set [2] in a line: Antioxidant activity assessed as chemical oxidative degradation into N-(5-(4-hydroxyphenyl)-3-(4-methoxyphenyl)pyrazin-2-yl)acetamide at 1000 uM after 19 hrs by HPLC. Type of data set: functional. The method in brief: as §1
Data set [3] can be described thus: Antioxidant activity assessed as chemical oxidative degradation into N-(3-(4-acetylphenyl)-5-(4-hydroxyphenyl)pyrazin-2-yl)acetamide at 1000 uM after 19 hrs by HPLC. The data set is classed as functional. The method in brief:
as §1

The nature of data set [4]: Antioxidant activity assessed as chemical oxidative degradation into N-(5-(4-hydroxyphenyl)-3-(4-(trifluoromethyl)phenyl)pyrazin-2-yl)acetamide at 1000 uM after 19 hrs by HPLC. The data set is classed as functional. In short, it runs like this:
as §1

A short description of data set [5]: Antioxidant activity assessed as chemical oxidative degradation into 4-(5-amino-6-phenylpyrazin-2-yl)phenol at 1000 uM after 19 hrs by HPLC. The data set is classed as functional. The method in brief: as §1
The nature of data set [6]: Antioxidant activity assessed as chemical oxidative degradation into N-(3-(4-(dimethylamino)phenyl)-5-(4-hydroxyphenyl)pyrazin-2-yl)acetamide at 1000 uM after 19 hrs by HPLC. The data set is classed as functional. In short, it runs like this: as §1
A short description of data set [7]: Chemical stability after 19 hrs. Type of data set: physicochemical. The method in brief: as §1
The nature of data set [8]: Antioxidant activity assessed as chemical oxidative degradation into N-(5-(4-hydroxyphenyl)-3-phenylpyrazin-2-yl)acetamide at 1000 uM after 19 hrs by HPLC. The data set is classed as functional. In short, it runs like this:
as §1

Data set [9] is described as follows: Antioxidant activity assessed as chemical oxidative degradation into 4,4'-(3-aminopyrazine-2,6-diyl)diphenol at 1000 uM after 19 hrs by HPLC. The data set is classed as functional. The method in brief:
as §1

A short description of data set [10]: Stability at pH 7.4 at 80 uM during 1 day by HPLC in presence of linoleic acid and azo-bis-isobutyronitrile. As to conditions: buffer, pH 7.4, 24 h. Type of data set: physicochemical.
Data set [11] is described as follows: Antioxidant activity assessed as chemical oxidative degradation into N-(3,5-bis(4-hydroxyphenyl)pyrazin-2-yl)acetamide at 1000 uM after 19 hrs by HPLC. Type of data set: functional. The method in brief:
as §1

A short description of data set [12]: Antioxidant activity assessed as chemical oxidative degradation into 4-(5-amino-6-(4-(trifluoromethyl)phenyl)pyrazin-2-yl)phenol at 1000 uM after 19 hrs by HPLC. The data set is classed as functional. In short, it runs like this: as §1
The nature of data set [13]: Antioxidant activity assessed as chemical oxidative degradation into 4-(5-amino-6-(4-methoxyphenyl)pyrazin-2-yl)phenol at 1000 uM after 19 hrs by HPLC. Type of data set: functional. The method in brief:
as §1

A short description of data set [14]: Antioxidant activity assessed as chemical oxidative degradation into N-(5-(4-hydroxyphenyl)pyrazin-2-yl)benzamide at 80 uM after 18 hrs by HPLC. The data set is classed as functional. The method in brief: (§2)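 Imidazopyrazinone mixed 1:1 with standard (8 × 10^-5 M) in 96:4 ACN–EtOH. Kept in the dark at 37 °C and sampled by HPLC hourly for 18 h.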
A short description of data set [15]: Antioxidant activity assessed as chemical oxidative degradation into 4-(5-aminopyrazin-2-yl)phenol at 80 uM after 18 hrs by HPLC. Type of data set: functional. The method in brief: as §2
A short description of data set [16]: Antioxidant activity assessed as chemical oxidative degradation into 4-(5-aminopyrazin-2-yl)phenol at 80 uM after 18 hrs by HPLC in presence of azo-bis-isobutyronitrile. Type of data set: functional.
The nature of data set [17]: Antioxidant activity assessed as chemical oxidative degradation into N-(5-(4-hydroxyphenyl)pyrazin-2-yl)benzamide at 80 uM after 18 hrs by HPLC in presence of azo-bis-isobutyronitrile. The data set is classed as functional.
Data set [18] is described as follows: Antioxidant activity assessed as chemical oxidative degradation into N-(5-(4-hydroxyphenyl)pyrazin-2-yl)benzamide at 80 uM by HPLC in presence of linoleic acid. Type of data set: functional.
Data set [19] can be described thus: Antioxidant activity assessed as chemical oxidative degradation into 4-(5-aminopyrazin-2-yl)phenol at 80 uM by HPLC in presence of linoleic acid. The data set is classed as functional.
The nature of data set [20]: Antioxidant activity assessed as time required for chemical oxidative degradation of compound at 80 uM by HPLC in presence of linoleic acid. Type of data set: functional.
Data set [21] can be described thus: Antioxidant activity assessed as chemical oxidative degradation into benzoic acid at 80 uM by HPLC in presence of linoleic acid. Type of data set: functional.
Data set [22] is described as follows: Antioxidant activity assessed as time required for chemical oxidative degradation of compound at 80 uM by HPLC in presence of azo-bis-isobutyronitrile. The data set is classed as functional.
Data set [23] can be described thus: Antioxidant activity assessed as chemical oxidative degradation into N-(5-(4-hydroxyphenyl)pyrazin-2-yl)benzamide at 80 uM by HPLC in presence of linoleic acid and azo-bis-isobutyronitrile. Type of data set: functional.
A short description of data set [24]: Antioxidant activity assessed as chemical oxidative degradation into 4-(5-aminopyrazin-2-yl)phenol at 80 uM by HPLC in presence of linoleic acid and azo-bis-isobutyronitrile. Type of data set: functional.
A short description of data set [25]: Antioxidant activity assessed as chemical oxidative degradation into benzoic acid at 80 uM by HPLC in presence of linoleic acid and azo-bis-isobutyronitrile. Type of data set: functional.
The nature of data set [26]: Antioxidant activity assessed as chemical oxidative degradation into 1-(4-(3-amino-6-(4-hydroxyphenyl)pyrazin-2-yl)phenyl)ethanone at 1000 uM after 19 hrs by HPLC. The data set is classed as functional. The method in brief: as §1
A short description of data set [27]: Antioxidant activity assessed as chemical oxidative degradation into N-(3-(4-fluorophenyl)-5-(4-hydroxyphenyl)pyrazin-2-yl)acetamide at 1000 uM after 19 hrs by HPLC. The data set is classed as functional. In short, it runs like this: as §1
Data set [28] in a line: Antioxidant activity assessed as chemical oxidative degradation into 4-(5-amino-6-(4-fluorophenyl)pyrazin-2-yl)phenol at 1000 uM after 19 hrs by HPLC. Type of data set: functional. The method in brief:
as §1

For `CN(C)c1ccc(-c2nc(-c3ccc(O)cc3)cnc2N)cc1`, in data set [1], the Activity amounted to 68%. The inhibition in vivo at 3 mg/kg with Hamster turned out to be 50%.

For `COc1ccc(-c2nc(-c3ccc(O)cc3)cnc2NC(C)=O)cc1`, the Activity in data set [2] turned out to be 21%. Turning to `Cc1nc2c(-c3ccc(N(C)C)cc3)[nH]c(-c3ccc(O)cc3)cn-2c1=O`, the inhibition in vivo at 3 mg/kg in the data set on Hamster stood at 21%. Take `CC(=O)Nc1ncc(-c2ccc(O)cc2)nc1-c1ccc(C(C)=O)cc1`: the Activity in data set [3] amounted to 22%. Turning to `CC(=O)Nc1ncc(-c2ccc(O)cc2)nc1-c1ccc(C(F)(F)F)cc1`, the Activity in data set [4] turned out to be 16%. `Nc1ncc(-c2ccc(O)cc2)nc1-c1ccccc1`: the Activity in [5] came to 66%. The inhibition in vivo at 3 mg/kg in the data set on Hamster stood at 18%. For the compound `CC(=O)Nc1ncc(-c2ccc(O)cc2)nc1-c1ccc(N(C)C)cc1`, the Activity in data set [6] came out at 18%. Take `CC(=O)Nc1ncc(-c2ccc(O)cc2)nc1-c1ccccc1`: in data set [7], the Stability entry is “Stable”. The Activity in data set [8] turned out to be 15%.

For `Nc1ncc(-c2ccc(O)cc2)nc1-c1ccc(O)cc1`, in [9], the Activity was 77%. In addition, the inhibition in vivo at 3 mg/kg with Hamster was 29%. In the case of `Cc1nc2c(-c3ccc(C(F)(F)F)cc3)[nH]c(-c3ccc(O)cc3)cn-2c1=O`, in the data set with Hamster, the inhibition in vivo at 3 mg/kg was determined as 17%. For `Cc1nc2c(-c3ccc(F)cc3)[nH]c(-c3ccc(O)cc3)cn-2c1=O`, the inhibition in vivo at 3 mg/kg in the data set with Hamster is 34%. The same measure, in the same setting: the figure for `COc1ccc(-c2[nH]c(-c3ccc(O)cc3)cn3c(=O)c(C)nc2-3)cc1` is 44%. As for `O=C(Nc1cnc(-c2ccc(O)cc2)cn1)c1ccccc1`, the Stability entry in data set [10] is “Stable”.

On to `COc1cc(C(C)=O)ccc1O` [APOCYNIN], for which, in the data set with Hamster, the inhibition in vivo at 3 mg/kg stood at 40%.

For the compound `CC(=O)Nc1ncc(-c2ccc(O)cc2)nc1-c1ccc(O)cc1`, the Activity in data set [11] amounted to 16%.

In the case of `Nc1ncc(-c2ccc(O)cc2)nc1-c1ccc(C(F)(F)F)cc1`, the Activity in data set [12] turned out to be 78%. Besides, the inhibition in vivo at 3 mg/kg in the data set with Hamster came to 14%.

As to `COc1ccc(-c2nc(-c3ccc(O)cc3)cnc2N)cc1`, the Activity in data set [13] is 71%. The inhibition in vivo at 3 mg/kg in the data set with Hamster was 10%. Turning to `Oc1ccc(-c2cn3c(O)c(-c4ccccc4)nc3cn2)cc1`, the Activity in [14] was < 5%; in data set [15] it was 9%; in [16], 44%; in data set [17], 26%; in data set [18], 66%; in data set [19], 30%. In addition, the Activity in [20] was < 6 h; in data set [21], 27%; in data set [22] it was 5 h; in data set [23] it was 57%; in data set [24] it was 40%; in data set [25] it was 33%. Turning to `CC(=O)c1ccc(-c2nc(-c3ccc(O)cc3)cnc2N)cc1`, the Activity in data set [26] came out at 67%. On to `Cc1nc2c(-c3ccccc3)[nH]c(-c3ccc(O)cc3)cn-2c1=O`, for which the inhibition in vivo at 3 mg/kg in the data set on Hamster is 12%.

As to `O=C(O)c1ccccc1` [BENZOIC ACID], the Stability result in data set [10] is recorded as “Stable”.

Take `Cc1nc2c(-c3ccc(O)cc3)[nH]c(-c3ccc(O)cc3)cn-2c1=O`: the inhibition in vivo at 3 mg/kg in the data set on Hamster turned out to be 40%.

Turning to `CC(=O)Nc1ncc(-c2ccc(O)cc2)nc1-c1ccc(F)cc1`, the Activity in data set [27] came to 17%. Consider `Nc1ncc(-c2ccc(O)cc2)nc1-c1ccc(F)cc1`, for which the Activity in data set [28] is 76%. For the same compound, the inhibition in vivo at 3 mg/kg with Hamster is 42%.

Values taken from ChEMBL document CHEMBL1153029, “In vitro and in vivo studies of 6,8-(diaryl)imidazo[1,2-a]pyrazin-3(7H)-ones as new antioxidants” (Bioorg Med Chem, 2009).
